According to publication PMC7906590 (ACS Omega, 2021):

How the values were obtained:
[1] = Photostability of solution, HPLC purity after 1 h of light exposure; assay type: physicochemical; details: 1 h light exposure
Summary of the method: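 Test compound dissolved in acetonitrile–potassium dihydrogen phosphate solution. A reference solution was kept in the dark, and a second sample was exposed to light for 1 h. Purity of each was determined by HPLC with DAD detection.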

[2] = biological target: adenosine A2A (hADORA2A) receptor (Homo sapiens, UniProt P29274); test: cAMP ELISA in NECA/ADA-stimulated hADORA2A-HEK293 cells; assay type: cell-based
Sequence of adenosine A2A (hADORA2A) receptor (P29274 whole entry): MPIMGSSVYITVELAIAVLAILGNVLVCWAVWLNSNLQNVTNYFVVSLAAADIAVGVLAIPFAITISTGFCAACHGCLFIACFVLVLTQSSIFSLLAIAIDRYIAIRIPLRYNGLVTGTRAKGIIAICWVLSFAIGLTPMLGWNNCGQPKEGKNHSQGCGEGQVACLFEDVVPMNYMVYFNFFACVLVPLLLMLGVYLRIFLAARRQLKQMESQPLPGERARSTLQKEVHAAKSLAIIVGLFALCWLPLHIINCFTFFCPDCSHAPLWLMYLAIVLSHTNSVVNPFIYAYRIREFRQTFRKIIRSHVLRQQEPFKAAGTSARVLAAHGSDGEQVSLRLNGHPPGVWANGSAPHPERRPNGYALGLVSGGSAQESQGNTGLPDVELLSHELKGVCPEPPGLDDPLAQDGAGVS

SMILES | isomerization after 1 h of light exposure [1] | IC50 [2]
CCn1c(=O)c2c(nc(/C=C/c3ccc(OC)c(OC)c3)n2C)n(CC)c1=O [Istradefylline, istradefylline] | about 1/3 | 
Nc1ncnc2[nH]c(/C=C/c3ccccc3)nc12 [II-1-1, (E) -8-styryl-9H-purine-6-amine] |  | > 421 µM
